Screening data deposited in PubChem by The Scripps Research Institute Molecular Screening Center.
Sampled rows, rich in hits. Any-hit rate of the full collection: about 2%.
CHRM5 PAM = human M5 muscarinic receptor positive allosteric modulators, primary screen, CHO-K1 cells, Fluo-8 calcium fluorescence; AID 624038, 2012; Muscarinic acetylcholine receptor M5 (Homo sapiens), P08912; activation, % at 3 µM; 0.3% of 360,000 active; CHO-K1 hM5, ACh EC20 PAM; 0% = ACh EC20, 100% = ACh EC100;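 active = activation above the run cutoff, the mean activation of all test compounds plus 3 SD, cut at about 18% in these data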
Target sequence (P08912 whole entry, looked up): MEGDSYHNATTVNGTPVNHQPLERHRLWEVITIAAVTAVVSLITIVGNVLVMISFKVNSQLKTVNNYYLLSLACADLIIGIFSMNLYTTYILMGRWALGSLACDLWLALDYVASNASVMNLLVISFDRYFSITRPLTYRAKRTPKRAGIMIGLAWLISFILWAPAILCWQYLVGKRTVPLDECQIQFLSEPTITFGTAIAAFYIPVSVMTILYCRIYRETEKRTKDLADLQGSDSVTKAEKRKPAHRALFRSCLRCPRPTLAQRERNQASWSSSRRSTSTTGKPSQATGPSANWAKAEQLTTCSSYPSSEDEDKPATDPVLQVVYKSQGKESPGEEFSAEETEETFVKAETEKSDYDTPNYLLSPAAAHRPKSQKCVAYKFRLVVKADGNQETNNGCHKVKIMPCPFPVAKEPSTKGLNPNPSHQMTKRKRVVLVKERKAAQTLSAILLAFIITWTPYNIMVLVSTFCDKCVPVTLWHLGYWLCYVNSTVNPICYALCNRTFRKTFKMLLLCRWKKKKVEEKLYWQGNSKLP
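Assay system: CHO-K1 hM5 cells / Incubation: Fluo-8 loading 80 min at 37 °C plus 30 min room temperature / Technique: Fluo-8 calcium dye fluorescence, kinetic read / Repeats: single replicate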
CHRM1 PAM = human M1 muscarinic receptor positive allosteric modulators, primary screen, CHO-K1 cells, Fluo-8 calcium fluorescence, 1536-well; CHO-K1 hM1, ACh EC20; 0% = ACh EC20, 100% = maximal ACh; Muscarinic acetylcholine receptor M1 (Homo sapiens), P11229; AID 588819, 2011; 0.088% of 360,000 active; activation, % at 3 µM; in the data active = activation above about 19%, passing the limit was not always enough
CHRM1 antagonist = human M1 muscarinic receptor antagonists, primary screen, CHO-K1 cells, Fluo-8 calcium fluorescence, 1536-well; CHO-K1 hM1, ACh EC80 antagonist; inhibition, % at 3 µM; 1.3% of 360,000 active; AID 588852, 2011;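 active = percent inhibition above its own plate's cutoff, namely the mean of that plate's compound wells plus 3 SD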;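 note: peak over basal fluorescence ratio during 140 s after agonist addition; 0% = ACh EC80 plus DMSO and 100% = DMSO alone without agonist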
CHRM5 antagonist = human M5 muscarinic receptor antagonists, primary screen, CHO cells, Fluo-8 calcium fluorescence. Muscarinic acetylcholine receptor M5 (Homo sapiens), P08912. CHO-hM5 cells, ACh EC80. inhibition, % at 3 µM. 0.59% of 360,000 active. AID 624040, 2012;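 active = inhibition above a per-plate cutoff, the mean of that plate's test compounds plus 3 SD, cut at about 27% in these data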;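 note: 0% = acetylcholine EC80 with DMSO and 100% = DMSO without agonist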
M1 ag = human M1 muscarinic receptor agonists, primary screen, Fluo-8 calcium fluorescence, CHO-K1 cells, HTS; Muscarinic acetylcholine receptor M1 (Homo sapiens), P11229; CHO-K1 hM1, agonist mode; 0% DMSO, 100% acetylcholine EC100; activation, % at 3 µM; 0.33% of 360,000 active;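 active = activation above the run's mean compound activation plus 3 SD, cut at about 16% in these data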;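 note: peak over basal fluorescence ratio within a 140 s kinetic read after compound addition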
M5 ag = human M5 muscarinic receptor agonists, primary screen, CHO-K1 cells, Fluo-8 calcium fluorescence | activation, % at 3 µM | AID 624037, 2012 | CHO-K1 hM5 cells; 0% DMSO wells, 100% maximal acetylcholine response | 0.19% of 360,000 active;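 active = activation above the run's mean over test compounds plus 3 SD, cut at about 23% in these data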;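 note: signal is peak over basal fluorescence ratio across the kinetic read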
Active calls of the source: *; x = no result shown.

SMILES	CHRM5 PAM	CHRM1 PAM	CHRM1 antagonist	CHRM5 antagonist	M1 ag	M5 ag
CCc1nc2c(OCC(N)=O)cccn2c1N(C)C(=O)c1cccs1	-1	10	-5	0	-1	1
Cc1nc(NC(=O)CSc2nc3ccccc3s2)sc1C(=O)N(C)C	3	25*	-20	1	1	-2
COc1ccc(C(=O)Nc2sc3c(c2C(=O)O)CC(C)(C)OC3)cc1	-3	8	-6	10	-4	0
Cc1c(C(C)C)c(=O)n(-c2ccc(S(=O)(=O)NCc3ccccc3)cc2)n1C	-12	-20	34*	20	-6	3
COc1cc(CCN(C(=O)c2cccc(S(C)(=O)=O)c2)C(CCc2ccccc2)c2nc3ccccc3[nH]2)cc(OC)c1 (centres undefined)	-16	-4	4	11	-7	-1
O=C1Nc2ccccc2C(=O)N(c2ccc3c(c2)OCCO3)C1C(=O)NC1CC1 (centres undefined)	-4	x	x	10	x	1
OCCCCNCc1ccc(OCc2ccccc2Cl)cc1	-14	-35	44*	5	-11	-5
COc1ccccc1CNC(=O)C1COc2ccccc2O1 (centres undefined)	-7	4	-8	-8	-3	-10
CCN(CC)C(=O)C1CCCN(C(=O)CCn2nnnc2CN2CCOCC2)C1 (centres undefined)	-3	9	-14	15	-3	-4
C=CCn1c(SCC(=O)O)nc2sc(CC)cc2c1=O	1	-3	6	-6	-7	1
CC(=O)Nc1cccc(NC(=O)c2ccc(S(=O)(=O)NCc3ccco3)cc2)c1	5	4	-1	-3	-3	0
Cc1ccc(-n2c(C)nc3c(cnn3-c3ccc(F)cc3)c2=O)cc1C	-8	-12	29*	4	1	2
CC(C)(C)NC(=O)C(C1CC1)n1c(=O)c(-c2ccccc2)nc2ccccc21 (centres undefined)	-2	x	x	6	x	1
CN(Cc1ccccc1)C(=O)c1[nH]cnc1C(=O)Nc1ccc(Br)cc1F	-6	8	-14	15	-1	0
O=c1ccn([C@@H]2O[C@H](CNCc3cccn3-c3nccs3)[C@@H](O)[C@H]2O)c(=O)[nH]1	-2	-3	-16	11	-4	0
COCCNC(=O)c1ccc(N2CC3CC(C2)c2cccc(=O)n2C3)c(NC(=O)c2ccccc2Br)c1 (centres undefined)	-2	3	-8	0	22*	-3
Cc1cc(C)c(C#N)c(SCc2nnc(-c3ccccc3)o2)n1	-9	-19	24*	-3	-7	-8
C=CC[N+]1(CC#CCOC(c2ccccc2)c2ccccc2)CCOCC1	0	-28	49*	1	-14	-7
NC(=O)c1nsc(C(=O)N(c2ccccc2F)C(C(=O)NCc2ccccc2)c2ccc(O)cc2)c1N (centres undefined)	-14	-23	39*	17	1	5
Cc1cc(/C=C(\C#N)C(N)=O)c(C)n1-c1ccc(N2CCOCC2)c([N+](=O)[O-])c1	-6	-4	14	10	34*	29*
Cc1ccc(NC(=O)CSc2nc3cc(C(=O)NCC4CCCO4)ccc3c(=O)n2CC2CCCO2)cc1 (centres undefined)	2	6	-20	0	-4	-2
Cc1cc2nc(-c3ccc(Cl)cc3)c(Cc3ccsc3)n2c(C)c1Br	-2	x	x	1	x	1
COc1ccc(Cn2c(-c3ccc(Br)cc3)c[n+]3ccccc23)cc1	-13	-29	42*	13	-11	-9
Cc1ccccc1-c1cc(C(=O)Nc2sc(C(=O)OC(C)C)c(C)c2C#N)c2ccccc2n1	-9	-16	31*	17	1	6
COc1ccc(NC(=S)NCCc2ccc(S(N)(=O)=O)cc2)c(OC)c1	-20	-14	18	27*	-6	0
SMILES	CHRM5 PAM	CHRM1 PAM	CHRM1 antagonist	CHRM5 antagonist	M1 ag	M5 ag
O=C(NCc1ccccc1)c1ccc(CS(=O)(=O)c2ccccc2)o1	22*	7	-1	-12	0	-1
Cc1c(C(C)C)c(=O)n(-c2ccc(S(=O)(=O)NC3CCCCC3)cc2)n1C	-14	-5	8	30*	-8	2
CCN(CC)c1ccc(/C=C2/C(=O)c3ccc(C(=O)O)cc3C2=O)cc1	-17	-27	76*	18	186*	33*
CCCC(CCC)C(=O)Nc1ccc2c(c1)N(C(=O)CN1CCN(C)CC1)c1ccccc1CC2	-19	-38	78*	31*	-15	-11
Cc1cc(NC(=O)CSc2nc3cc(Cl)ccc3c(=O)n2C(C)C)no1	-7	-1	1	18	-3	-1
CC(C)[C@@H]1CC[C@@H](C)C[C@H]1OC(=O)C[n+]1cc(-c2ccc(Cl)cc2)n2c1CCCCC2	-32	-23	94*	77*	-4	-19
CCOc1ccccc1N1CCN(C2=C(NS(=O)(=O)c3cccs3)C(=O)c3ccccc3C2=O)CC1	-7	-23	60*	-2	-6	-3
Cc1cc(/C=C2\SC(=S)N(C)C2=O)c(C)n1-c1cccc(O)c1	-5	6	-11	11	-2	5
Cc1oc(-c2ccc(Cl)cc2)nc1CS(=O)CC(=O)NCCCN1CCN(Cc2ccccc2)CC1 (centres undefined)	-12	-10	23	31*	-1	-7
S=C(NCc1ccc(Cl)cc1)Nc1ccccc1Cl	-4	2	0	1	-10	-4
COCCNC(=O)c1cc(-c2ccccc2)sc1N	1	x	x	8	x	3
CCN(CC)c1ccc(C2CC(=O)NC3=C2C(=O)CC(C)(C)C3)cc1 (centres undefined)	-29	-23	26*	14	-10	-12
Cc1cc(C)cc(NC(=O)Nc2ccc(-n3ccc(C(F)(F)F)n3)cc2)c1	-24	-9	18	22	-1	1
NC(=O)C(CCCCN1CCCCC1)(c1ccccc1)c1ccccc1	-21	-30	83*	15	-8	-13
